“And” between values parts separate entries of the source, which are not always exact repeats. Equal values may be shown once.
How the values were obtained:
Format in all cases: toxicity, cell-based
[1] = system: Fibroblast; assay: Multiplex assay against human fibroblast
Procedure, shortened: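 Per cents of healthy-nucleus cells form the tubulin, mitochondrial-mass and membrane-permeability phenotype values. Live cells were stained at seeding with Hoechst33342, BioTracker Green Microtubule Cytoskeleton Dye, MitoTracker Red and Annexin V Alexa Fluor 680. After compound addition they were imaged on a CQ1 microscope at 37°C and 5% CO2, and CellPathfinder machine-learning gating split them into Hoechst high-intensity objects or normal cells, normal cells into healthy, pyknosed or fragmented nuclei, and pyknosed cells into mitotic or apoptotic.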

[2] = system: HEK-293T; assay: Incucyte cell viability with HEK293T; details: human, 10 µM, compound concentration 10 uM; note: filed as whole numbers so only -1 and 0 and 1 occur
[3] = system: Fibroblast; assay: Incucyte cell viability with human fibroblast; details: 10 µM, compound concentration 10 uM; note: filed as whole numbers so only -1 and 0 and 1 occur
[4] = system: U2OS; assay: Incucyte cell viability with U2OS; details: human, 10 µM, compound concentration 10 uM; note: filed as whole numbers so only -1 and 0 and 1 occur
[5] = 12 h, 1 µM, compound concentration 1 uM, replicate 1
[6] = 12 h, 1 µM, compound concentration 1 uM, replicate 2
[7] = 12 h, 10 µM, compound concentration 10 uM, replicate 1
[8] = 12 h, 10 µM, compound concentration 10 uM, replicate 2
[9] = 24 h, 1 µM, compound concentration 1 uM, replicate 1
[10] = 24 h, 1 µM, compound concentration 1 uM, replicate 2
[11] = 24 h, 10 µM, compound concentration 10 uM, replicate 1
[12] = 24 h, 10 µM, compound concentration 10 uM, replicate 2
[13] = 48 h, 1 µM, compound concentration 1 uM, replicate 1
[14] = 48 h, 1 µM, compound concentration 1 uM, replicate 2
[15] = 48 h, 10 µM, compound concentration 10 uM, replicate 1
[16] = 48 h, 10 µM, compound concentration 10 uM, replicate 2
[17] = 0 h, replicate number 1, timepoint 0 hours
[18] = 6 h, replicate number 1, timepoint 6 hours
[19] = 12 h, replicate number 1, timepoint 12 hours
[20] = 18 h, replicate number 1, timepoint 18 hours
[21] = 24 h, replicate number 1, timepoint 24 hours

`CS(=O)(=O)N1CCCC(NC(=O)[C@H](CCC2CCCCC2)NC(=O)c2ccc(CNC(=O)c3cnc4ccccn34)cc2)C1` (stereo partly specified) [SR-302] was tested, and the “Population Apoptotic (%)” value [1, 5] was 63% [middle of 4 runs], the “Population Fragmented Nuclei (%)” value [1, 5] was 16% and 17% and 20% and the “Population Healthy Nuclei (%)” value [1, 5] was 42% [middle of 4 runs]. The “Population Hoechst High Intensity Objects (%)” value [1, 5] was 15% [middle of 4 runs], the “Population Membrane Permeable-Phenotype (%)” value [1, 5] was 31% and 23% and the “Population Mitochondria Different-Phenotype (%)” value [1, 5] was 10% [middle of 4 runs]. For the same compound, the “Population Mitotic Cells (%)” value [1, 5] was 42% [middle of 4 runs], the “Population Normal (%)” value [1, 5] was 85% and 84% and 80% and 87% and the “Population Pyknosed Nuclei (%)” value [1, 5] was 55% and 40% and 41%. The “Population Apoptotic (%)” value [1, 6] was 40% and 33% and 20%, the “Population Healthy Nuclei (%)” value [1, 6] was 81% [middle of 4 runs] and the “Population Membrane Permeable-Phenotype (%)” value [1, 6] was 0% and 7% and 2%. The “Population Mitochondria Different-Phenotype (%)” value [1, 6] was 6% and 7% and 9%, the “Population Mitotic Cells (%)” value [1, 6] was 60% and 66% and 80% and the “Population Normal (%)” value [1, 6] was 75% and 93% and 83% and 97%. The “Population Pyknosed Nuclei (%)” value [1, 6] was 12% [middle of 4 runs], the “Total Cell Count” value [1, 6] was 84 and 98 and 59 and the “Population Apoptotic (%)” value [1, 7] was 56% [middle of 4 runs]. For the same compound, the “Population Fragmented Nuclei (%)” value [1, 7] was 26% [middle of 4 runs], the “Population Healthy Nuclei (%)” value [1, 7] was 20% and 32% and 52% and the “Population Hoechst High Intensity Objects (%)” value [1, 7] was 11% and 19% and 9%. For the same compound, the “Population Membrane Permeable-Phenotype (%)” value [1, 7] was 20% [middle of 4 runs], the “Population Mitotic Cells (%)” value [1, 7] was 48% [middle of 4 runs] and the “Population Normal (%)” value [1, 7] was 88% and 80% and 91%. The “Population Pyknosed Nuclei (%)” value [1, 7] was 51% [middle of 4 runs], the “Population Tubulin-Different-Phenotype (%)” value [1, 7] was 86% [middle of 4 runs] and the “Total Cell Count” value [1, 7] was 137 [middle of 4 runs]. The “Population Apoptotic (%)” value [1, 8] was 71% [middle of 4 runs], the “Population Healthy Nuclei (%)” value [1, 8] was 34% and 80% and 83% and the “Population Membrane Permeable-Phenotype (%)” value [1, 8] was 18% and 23% and 11%. The “Population Normal (%)” value [1, 8] was 66% and 92% and 93% and 96%, the “Population Pyknosed Nuclei (%)” value [1, 8] was 17% and 7% and 9% and the “Population Tubulin-Different-Phenotype (%)” value [1, 8] was 91% [middle of 4 runs]. The “Total Cell Count” value [1, 8] was 77 [middle of 4 runs], the “Population Apoptotic (%)” value [1, 9] was 72% [middle of 4 runs] and the “Population Fragmented Nuclei (%)” value [1, 9] was 25% [middle of 4 runs]. The “Population Healthy Nuclei (%)” value [1, 9] was 51% [middle of 4 runs], the “Population Hoechst High Intensity Objects (%)” value [1, 9] was 17% [middle of 4 runs] and the “Population Mitochondria Different-Phenotype (%)” value [1, 9] was 7% [middle of 4 runs]. For the same compound, the “Population Mitotic Cells (%)” value [1, 9] was 40% [middle of 4 runs], the “Population Normal (%)” value [1, 9] was 85% and 77% and 82% and 83% and the “Population Pyknosed Nuclei (%)” value [1, 9] was 28% [middle of 4 runs]. For the same compound, the “Population Membrane Permeable-Phenotype (%)” value [1, 10] was 0% and 5% and 1%, the “Population Mitochondria Different-Phenotype (%)” value [1, 10] was 6% and 8% and 4% and the “Population Mitotic Cells (%)” value [1, 10] was 66% [middle of 4 runs]. For the same compound, the “Population Normal (%)” value [1, 10] was 76% and 95%, the “Total Cell Count” value [1, 10] was 97 [middle of 4 runs] and the “Population Apoptotic (%)” value [1, 11] was 57% [middle of 4 runs]. The “Population Fragmented Nuclei (%)” value [1, 11] was 24% [middle of 4 runs], the “Population Healthy Nuclei (%)” value [1, 11] was 37% and 27% and 59% and the “Population Hoechst High Intensity Objects (%)” value [1, 11] was 10% [middle of 4 runs]. The “Population Mitotic Cells (%)” value [1, 11] was 51% [middle of 4 runs], the “Population Normal (%)” value [1, 11] was 100% and 89% and 80% and 92% and the “Population Pyknosed Nuclei (%)” value [1, 11] was 51% [middle of 4 runs]. For the same compound, the “Population Tubulin-Different-Phenotype (%)” value [1, 11] was 82% [middle of 4 runs], the “Population Apoptotic (%)” value [1, 12] was 55% [middle of 4 runs] and the “Population Membrane Permeable-Phenotype (%)” value [1, 12] was 16% [middle of 4 runs]. The “Population Mitochondria Different-Phenotype (%)” value [1, 12] was 75% [middle of 4 runs], the “Population Mitotic Cells (%)” value [1, 12] was 45% [middle of 4 runs] and the “Population Normal (%)” value [1, 12] was 62% and 88% and 95% and 94%. For the same compound, the “Population Pyknosed Nuclei (%)” value [1, 12] was 24% and 15% and 13%, the “Population Tubulin-Different-Phenotype (%)” value [1, 12] was 72% [middle of 4 runs] and the “Total Cell Count” value [1, 12] was 88 [middle of 4 runs]. The “Population Apoptotic (%)” value [1, 13] was 58% and 70% and 55%, the “Population Fragmented Nuclei (%)” value [1, 13] was 42% and 31% and 22% and the “Population Healthy Nuclei (%)” value [1, 13] was 40% and 46% and 52%. The “Population Hoechst High Intensity Objects (%)” value [1, 13] was 18% and 24% and 20%, the “Population Membrane Permeable-Phenotype (%)” value [1, 13] was 14% and 36% and 20% and the “Population Mitochondria Different-Phenotype (%)” value [1, 13] was 7% and 13% and 5%. For the same compound, the “Population Mitotic Cells (%)” value [1, 13] was 41% and 30% and 44%, the “Population Normal (%)” value [1, 13] was 81% and 75% and 79% and the “Population Pyknosed Nuclei (%)” value [1, 13] was 17% and 21% and 24%. For the same compound, the “Population Tubulin-Different-Phenotype (%)” value [1, 13] was 42% and 59% and 28%, the “Total Cell Count” value [1, 13] was 86 and 62 and 93 and the “Population Fragmented Nuclei (%)” value [1, 14] was 19% and 14% and 23%. The “Population Healthy Nuclei (%)” value [1, 14] was 79% and 82% and 72%, the “Population Hoechst High Intensity Objects (%)” value [1, 14] was 13% and 8% and 15% and the “Population Membrane Permeable-Phenotype (%)” value [1, 14] was 9% and 7%. For the same compound, the “Population Mitochondria Different-Phenotype (%)” value [1, 14] was 0% and 4%, the “Population Normal (%)” value [1, 14] was 86% and 91% and 84% and the “Total Cell Count” value [1, 14] was 105 and 83 and 107. For the same compound, the “Population Apoptotic (%)” value [1, 15] was 53% and 87% and 50%, the “Population Fragmented Nuclei (%)” value [1, 15] was 31% and 64% and 30% and the “Population Healthy Nuclei (%)” value [1, 15] was 47% and 22% and 30%. For the same compound, the “Population Hoechst High Intensity Objects (%)” value [1, 15] was 27% and 36% and 28%, the “Population Mitochondria Different-Phenotype (%)” value [1, 15] was 33% and 50% and 53% and the “Population Normal (%)” value [1, 15] was 72% and 63% and 71%. For the same compound, the “Population Tubulin-Different-Phenotype (%)” value [1, 15] was 70% and 64% and 92%, the “Total Cell Count” value [1, 15] was 87 and 97 and 118 and the “Population Apoptotic (%)” value [1, 16] was 66% and 44%. For the same compound, the “Population Fragmented Nuclei (%)” value [1, 16] was 35% and 26% and 27%, the “Population Healthy Nuclei (%)” value [1, 16] was 60% and 65% and 62% and the “Population Membrane Permeable-Phenotype (%)” value [1, 16] was 7% and 5%. The “Population Mitochondria Different-Phenotype (%)” value [1, 16] was 37% and 45%, the “Population Mitotic Cells (%)” value [1, 16] was 33% and 55% and the “Population Normal (%)” value [1, 16] was 98% and 90%. For the same compound, the “Population Pyknosed Nuclei (%)” value [1, 16] was 4% and 7% and 10%, the “Population Tubulin-Different-Phenotype (%)” value [1, 16] was 91% and 93% and 96% and the “Total Cell Count” value [1, 16] was 133 and 139. The “Growth Rate” value [2, 17] was 0, the “Growth Rate” value [2, 18] was 0 and the “Growth Rate” value [2, 19] was 0. For the same compound, the “Growth Rate” value [2, 20] was 0, the “Growth Rate” value [2, 21] was 0 and the “Growth Rate” value [3, 17] was 0. For the same compound, the “Growth Rate” value [3, 18] was 1, the “Growth Rate” value [3, 19] was 0 and the “Growth Rate” value [3, 20] was 0. For the same compound, the “Growth Rate” value [3, 21] was 0, the “Growth Rate” value [4, 17] was 0 and the “Growth Rate” value [4, 18] was 1. For the same compound, the “Growth Rate” value ([4]; 6 h, replicate number 2, timepoint 6 hours) was 0, the “Growth Rate” value [4, 19] was 0 and the “Growth Rate” value [4, 20] was 0. For the same compound, the “Growth Rate” value ([4]; 18 h, replicate number 2, timepoint 18 hours) was 1 and the “Growth Rate” value [4, 21] was 0.

From ChEMBL document CHEMBL4689842, “EUbOPEN Chemogenomics Library wave 1” (2021)
